Laboratory results as given in the M2OR odorant receptor database.

Legend:
Settings in all cases: stereoisomer not certain
[1] = biological target: T1, UniProt Q8VGX8
T1 sequence (whole entry): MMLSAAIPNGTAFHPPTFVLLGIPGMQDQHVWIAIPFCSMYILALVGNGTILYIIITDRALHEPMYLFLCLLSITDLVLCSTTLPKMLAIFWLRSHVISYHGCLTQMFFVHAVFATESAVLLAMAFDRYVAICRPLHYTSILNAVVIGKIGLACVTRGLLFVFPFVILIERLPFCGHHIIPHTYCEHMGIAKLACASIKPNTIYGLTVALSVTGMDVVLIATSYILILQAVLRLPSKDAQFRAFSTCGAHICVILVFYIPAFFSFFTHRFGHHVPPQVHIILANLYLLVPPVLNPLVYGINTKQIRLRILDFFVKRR
Outline: (§1)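 Transient luciferase assays in mammalian cell lines were common, though methods varied by source. The values come from published papers and their supplementary material, with extra details from the original authors when needed. Responsive refers to a measured signal the original authors judged statistically different from baseline, and non-responsive (inactive) to the remainder.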

[2] = biological target: T2, UniProt Q8VGY6
T2 sequence (whole entry): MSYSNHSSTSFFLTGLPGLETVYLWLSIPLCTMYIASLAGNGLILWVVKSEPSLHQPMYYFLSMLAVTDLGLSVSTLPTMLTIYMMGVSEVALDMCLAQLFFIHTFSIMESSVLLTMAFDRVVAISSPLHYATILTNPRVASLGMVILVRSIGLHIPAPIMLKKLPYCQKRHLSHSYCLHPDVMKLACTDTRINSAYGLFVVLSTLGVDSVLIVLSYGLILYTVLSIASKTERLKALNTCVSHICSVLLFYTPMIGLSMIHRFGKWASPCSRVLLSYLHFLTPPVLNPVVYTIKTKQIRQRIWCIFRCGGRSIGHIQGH
Outline: as §1

[3] = biological target: T3, UniProt Q8VGZ2
T3 sequence (whole entry): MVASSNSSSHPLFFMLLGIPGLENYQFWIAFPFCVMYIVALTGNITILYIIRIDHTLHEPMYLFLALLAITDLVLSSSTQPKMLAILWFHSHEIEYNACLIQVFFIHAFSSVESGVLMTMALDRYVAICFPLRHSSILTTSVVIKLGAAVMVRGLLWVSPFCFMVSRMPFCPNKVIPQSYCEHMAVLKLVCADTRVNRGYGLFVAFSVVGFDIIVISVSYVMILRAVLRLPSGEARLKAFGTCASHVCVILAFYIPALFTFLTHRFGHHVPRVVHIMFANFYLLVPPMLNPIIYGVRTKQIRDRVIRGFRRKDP
Outline: as §1

[4] = biological target: T4, UniProt Q8VGZ7
T4 sequence (whole entry): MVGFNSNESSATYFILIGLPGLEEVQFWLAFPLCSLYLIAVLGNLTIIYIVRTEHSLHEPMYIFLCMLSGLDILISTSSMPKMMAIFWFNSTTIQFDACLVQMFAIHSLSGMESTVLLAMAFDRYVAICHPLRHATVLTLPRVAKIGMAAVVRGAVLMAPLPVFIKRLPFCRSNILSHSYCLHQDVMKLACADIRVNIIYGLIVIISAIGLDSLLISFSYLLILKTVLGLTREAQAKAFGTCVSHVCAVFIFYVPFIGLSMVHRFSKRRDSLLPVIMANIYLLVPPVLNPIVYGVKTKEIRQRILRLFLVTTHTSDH
Outline: as §1

[5] = biological target: T5, UniProt Q8VH10
T5 sequence (whole entry): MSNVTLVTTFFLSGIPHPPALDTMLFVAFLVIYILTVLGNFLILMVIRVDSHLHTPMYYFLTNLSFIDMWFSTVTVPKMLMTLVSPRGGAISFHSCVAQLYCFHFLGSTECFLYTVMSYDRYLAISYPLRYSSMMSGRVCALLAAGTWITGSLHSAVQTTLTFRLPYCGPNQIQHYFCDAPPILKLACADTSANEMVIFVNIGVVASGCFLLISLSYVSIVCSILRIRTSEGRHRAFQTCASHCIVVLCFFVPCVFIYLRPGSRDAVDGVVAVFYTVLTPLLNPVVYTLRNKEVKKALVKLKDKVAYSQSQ
Outline: as §1

[6] = biological target: T6, UniProt Q8VH16
T6 sequence (whole entry): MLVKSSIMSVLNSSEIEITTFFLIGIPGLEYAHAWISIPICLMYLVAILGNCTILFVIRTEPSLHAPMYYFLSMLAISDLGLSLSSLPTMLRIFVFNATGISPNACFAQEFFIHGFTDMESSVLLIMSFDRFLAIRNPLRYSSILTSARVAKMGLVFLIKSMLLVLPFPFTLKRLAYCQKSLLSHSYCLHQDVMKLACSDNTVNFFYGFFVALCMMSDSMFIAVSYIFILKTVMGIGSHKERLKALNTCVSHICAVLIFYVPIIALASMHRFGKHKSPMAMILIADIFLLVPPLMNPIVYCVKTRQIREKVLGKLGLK
Outline: as §1

[7] = biological target: T7, UniProt Q8VH20
T7 sequence (whole entry): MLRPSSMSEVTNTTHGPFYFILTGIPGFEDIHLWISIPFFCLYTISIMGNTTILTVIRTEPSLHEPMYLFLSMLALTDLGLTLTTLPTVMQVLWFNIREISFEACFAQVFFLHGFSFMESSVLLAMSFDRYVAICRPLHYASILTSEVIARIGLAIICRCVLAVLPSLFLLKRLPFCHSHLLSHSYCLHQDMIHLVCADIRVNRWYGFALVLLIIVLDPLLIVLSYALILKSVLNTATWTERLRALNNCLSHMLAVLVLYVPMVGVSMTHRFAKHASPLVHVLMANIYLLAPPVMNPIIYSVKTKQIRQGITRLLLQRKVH
Outline: as §1

[8] = biological target: T8, UniProt Q8VH21
T8 sequence (whole entry): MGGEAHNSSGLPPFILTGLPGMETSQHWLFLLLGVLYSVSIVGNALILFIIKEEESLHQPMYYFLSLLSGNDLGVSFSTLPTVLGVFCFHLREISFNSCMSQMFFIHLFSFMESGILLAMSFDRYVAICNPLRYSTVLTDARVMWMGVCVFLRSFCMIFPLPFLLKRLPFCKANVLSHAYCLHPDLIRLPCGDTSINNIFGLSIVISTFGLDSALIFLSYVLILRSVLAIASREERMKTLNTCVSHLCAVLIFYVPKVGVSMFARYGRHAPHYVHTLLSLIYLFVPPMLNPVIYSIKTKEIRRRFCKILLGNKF
Outline: as §1

[9] = biological target: T9, UniProt Q924H8
T9 sequence (whole entry): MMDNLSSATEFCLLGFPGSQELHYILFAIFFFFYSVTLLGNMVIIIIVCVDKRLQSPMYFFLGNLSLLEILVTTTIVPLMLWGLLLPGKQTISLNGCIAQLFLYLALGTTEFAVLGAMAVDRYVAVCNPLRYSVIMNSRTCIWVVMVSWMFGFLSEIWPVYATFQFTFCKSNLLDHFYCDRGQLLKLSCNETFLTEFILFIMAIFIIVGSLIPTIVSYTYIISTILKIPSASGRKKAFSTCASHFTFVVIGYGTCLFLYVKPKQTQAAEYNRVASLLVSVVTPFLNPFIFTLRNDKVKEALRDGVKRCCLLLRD
Outline: as §1

[10] = biological target: T10, UniProt Q9EPN9
T10 sequence (whole entry): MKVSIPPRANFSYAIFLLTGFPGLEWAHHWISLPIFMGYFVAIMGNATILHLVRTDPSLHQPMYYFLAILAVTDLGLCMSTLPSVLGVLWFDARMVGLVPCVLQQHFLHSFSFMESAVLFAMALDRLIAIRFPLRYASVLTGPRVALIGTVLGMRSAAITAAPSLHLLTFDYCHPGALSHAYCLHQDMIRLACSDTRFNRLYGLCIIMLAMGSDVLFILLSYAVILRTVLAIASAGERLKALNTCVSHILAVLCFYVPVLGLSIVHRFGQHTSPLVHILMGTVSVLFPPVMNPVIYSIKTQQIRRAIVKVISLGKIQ
Outline: as §1

[11] = biological target: UniProt Q9R0K2
UniProt Q9R0K2, sequence (Q9R0K2 as listed by the source): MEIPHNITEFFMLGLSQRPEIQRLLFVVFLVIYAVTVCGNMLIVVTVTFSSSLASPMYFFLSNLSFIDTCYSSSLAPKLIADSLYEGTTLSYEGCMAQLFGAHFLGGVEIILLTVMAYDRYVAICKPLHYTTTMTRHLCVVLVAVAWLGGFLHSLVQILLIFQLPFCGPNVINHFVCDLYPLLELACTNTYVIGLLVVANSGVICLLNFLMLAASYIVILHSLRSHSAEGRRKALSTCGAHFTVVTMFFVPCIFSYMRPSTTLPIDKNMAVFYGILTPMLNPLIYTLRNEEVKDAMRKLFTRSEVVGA
Outline: as §1

[12] = biological target: T11, UniProt Q9WU86
T11 sequence (whole entry): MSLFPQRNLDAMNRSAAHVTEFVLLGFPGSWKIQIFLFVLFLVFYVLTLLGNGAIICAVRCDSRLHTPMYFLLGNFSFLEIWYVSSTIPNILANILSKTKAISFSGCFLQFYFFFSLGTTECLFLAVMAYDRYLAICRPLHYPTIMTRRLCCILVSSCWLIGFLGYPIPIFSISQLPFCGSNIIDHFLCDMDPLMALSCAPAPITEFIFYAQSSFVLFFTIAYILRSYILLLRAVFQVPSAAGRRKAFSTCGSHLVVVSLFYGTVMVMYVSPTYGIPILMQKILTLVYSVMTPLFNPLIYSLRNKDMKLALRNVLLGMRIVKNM
Outline: as §1

[13] = biological target: T12, UniProt Q8VH18
T12 sequence (whole entry): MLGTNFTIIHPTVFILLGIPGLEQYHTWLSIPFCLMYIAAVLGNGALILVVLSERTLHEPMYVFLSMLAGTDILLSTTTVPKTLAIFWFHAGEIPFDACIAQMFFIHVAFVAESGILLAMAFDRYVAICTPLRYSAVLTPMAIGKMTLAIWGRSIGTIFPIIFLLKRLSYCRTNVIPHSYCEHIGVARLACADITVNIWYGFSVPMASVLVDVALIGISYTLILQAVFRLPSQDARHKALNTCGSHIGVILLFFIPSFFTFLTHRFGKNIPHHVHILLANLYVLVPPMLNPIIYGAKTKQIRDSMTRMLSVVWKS
Outline: as §1

[14] = biological target: T13, UniProt Q924X8
T13 sequence (whole entry): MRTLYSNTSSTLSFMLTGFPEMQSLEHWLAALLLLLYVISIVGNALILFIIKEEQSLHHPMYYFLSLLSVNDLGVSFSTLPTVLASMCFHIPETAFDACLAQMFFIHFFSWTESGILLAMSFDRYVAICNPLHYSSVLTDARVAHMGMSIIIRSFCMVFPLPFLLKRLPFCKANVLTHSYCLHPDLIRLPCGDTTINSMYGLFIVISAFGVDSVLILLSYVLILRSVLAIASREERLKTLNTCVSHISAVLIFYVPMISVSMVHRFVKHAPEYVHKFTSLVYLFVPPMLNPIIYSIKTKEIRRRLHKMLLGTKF
Outline: as §1

[15] = biological target: T14, UniProt Q99NH4
T14 sequence (whole entry): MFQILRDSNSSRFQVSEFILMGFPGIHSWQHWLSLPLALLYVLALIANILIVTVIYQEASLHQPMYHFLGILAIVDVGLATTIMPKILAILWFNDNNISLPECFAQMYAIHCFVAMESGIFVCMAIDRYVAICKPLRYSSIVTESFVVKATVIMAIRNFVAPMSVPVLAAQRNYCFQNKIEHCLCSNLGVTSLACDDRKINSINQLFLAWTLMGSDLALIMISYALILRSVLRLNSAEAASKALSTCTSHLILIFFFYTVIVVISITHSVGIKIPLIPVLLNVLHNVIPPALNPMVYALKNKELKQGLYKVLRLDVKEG
Outline: as §1

[16] = biological target: T15, UniProt Q9WU94
T15 sequence (whole entry): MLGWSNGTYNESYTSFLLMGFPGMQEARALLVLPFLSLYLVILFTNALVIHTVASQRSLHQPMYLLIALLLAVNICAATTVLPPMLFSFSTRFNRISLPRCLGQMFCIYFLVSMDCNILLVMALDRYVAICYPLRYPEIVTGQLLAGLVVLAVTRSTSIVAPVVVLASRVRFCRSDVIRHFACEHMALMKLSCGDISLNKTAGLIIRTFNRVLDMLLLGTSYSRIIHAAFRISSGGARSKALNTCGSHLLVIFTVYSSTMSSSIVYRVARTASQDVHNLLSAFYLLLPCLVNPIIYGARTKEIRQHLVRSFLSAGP
Outline: as §1

[17] = biological target: T16, UniProt Q9WVD7
T16 sequence (whole entry): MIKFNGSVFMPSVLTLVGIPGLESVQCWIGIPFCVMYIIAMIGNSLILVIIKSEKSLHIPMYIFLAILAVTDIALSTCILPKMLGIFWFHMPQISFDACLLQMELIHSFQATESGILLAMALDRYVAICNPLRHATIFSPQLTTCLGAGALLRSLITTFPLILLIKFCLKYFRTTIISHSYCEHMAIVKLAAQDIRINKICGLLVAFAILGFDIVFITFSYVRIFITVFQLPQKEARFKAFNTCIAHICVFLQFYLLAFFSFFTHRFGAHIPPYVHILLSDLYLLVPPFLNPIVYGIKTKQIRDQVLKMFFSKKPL
Outline: as §1
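Note: active if original authors judged signal statistically different from baseline.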

CCCCCC1=C(C)CCC1=O
odorant receptor agonist call [1]: inactive | odorant receptor agonist call [2]: inactive | odorant receptor agonist call [3]: inactive | odorant receptor agonist call [4]: inactive | odorant receptor agonist call [5]: inactive | odorant receptor agonist call [6]: inactive | odorant receptor agonist call [7]: inactive | odorant receptor agonist call [8]: inactive | odorant receptor agonist call [9]: inactive | odorant receptor agonist call [10]: inactive | odorant receptor agonist call [11]: inactive | odorant receptor agonist call [12]: inactive

CCCCCCCCC(=O)O
odorant receptor agonist call [1]: active | odorant receptor agonist call [2]: inactive | odorant receptor agonist call [3]: active | odorant receptor agonist call [4]: active | odorant receptor agonist call [5]: inactive | odorant receptor agonist call [6]: inactive | odorant receptor agonist call [13]: active | odorant receptor agonist call [7]: active | odorant receptor agonist call [8]: inactive | odorant receptor agonist call [9]: inactive | odorant receptor agonist call [14]: inactive | odorant receptor agonist call [15]: active | odorant receptor agonist call [10]: inactive | odorant receptor agonist call [11]: inactive | odorant receptor agonist call [12]: inactive | odorant receptor agonist call [16]: inactive | odorant receptor agonist call [17]: active
